In ChEMBL document CHEMBL1177683, “Synthesis and pharmacological evaluation of pyrazine N-acylhydrazone derivatives designed as novel analgesic and anti-inflammatory drug candidates” (2010):
The source made the active and inactive calls. The calls are words filed in the database; no cut-off is given here.

Columns and labels:
Mus musculus [1] = test: Antiedematogenic activity in Swiss mouse assessed as inhibition of capsaicin-induced ear edema at 100 umol/kg, po administered 40 mins before capsaicin challenge measured after 30 mins relative to control
Mus musculus [2] = test: Analgesic activity in Swiss mouse assessed as increase in latency of paw licking at 100 umol/kg, po after 150 mins measured for 60 seconds by hot plate test (reference value: 5.1 +/- 0.4 seconds); format: functional
Mus musculus [3] = test: Analgesic activity in Swiss mouse assessed as increase in latency of paw licking at 100 umol/kg, po after 120 mins measured for 60 seconds by hot plate test (reference value: 5.6 +/- 0.5 seconds); format: functional
Mus musculus [4] = test: Antiedematogenic activity in Swiss mouse assessed as decrease of capsaicin-induced ear edema weight at 100 umol/kg, po administered 40 mins before capsaicin challenge measured after 30 mins relative to control; set-up: scale not given: the % may be the effect or the level left
Mus musculus [5] = test: Antinociceptive activity in Swiss mouse assessed as inhibition of acetic acid-induced abdominal constrictions at 100 umol/kg, po administered 40 mins before acetic acid challenge measured for 25 mins relative to control; format: functional; conditions: Abdomen
Method in brief: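 Mice were dosed at 100 µmol/kg po in arabic gum (10 mL/kg), 40 min before 0.6% v/v acetic acid ip (0.1 mL/10 g). Writhes (abdominal contraction, pelvic rotation, hind-limb extension) were counted for 20 min starting 5 min post-injection. Results are expressed as % inhibition versus vehicle controls. Groups of 6 (control 10), ANOVA/Dunnett.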

Mus musculus [6] = test: Analgesic activity in Swiss mouse assessed as increase in latency of paw licking at 100 umol/kg, po after 90 mins measured for 60 seconds by hot plate test (reference value: 5.9 +/- 0.8 seconds); format: functional
Mus musculus [7] = test: Analgesic activity in Swiss mouse assessed as increase in latency of paw licking at 100 umol/kg, po after 60 mins measured for 60 seconds by hot plate test (reference value: 4.9 +/- 0.5 seconds); format: functional
Mus musculus [8] = test: Analgesic activity against formalin-induced acute pain in Swiss mouse assessed inhibition of nociception at 100 umol/kg, po administered 40 mins before formalin challenge measured for 15 to 30 mins relative to control; format: functional
Method in brief: (§1)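 Mice, 6 per group, received 20 µL of 2.5% formalin (0.92% formaldehyde in saline) into the ventral surface of the right hind paw. Dosing was 100 µmol/kg po in arabic gum vehicle (10 mL/kg), 40 min beforehand. Time spent licking the injected paw was recorded over 0–5 min (neurogenic phase) and 15–30 min (inflammatory phase). Data are mean ± S.E.M., ANOVA/Dunnett versus vehicle.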

Mus musculus [9] = test: Analgesic activity against formalin-induced acute pain in Swiss mouse assessed as decrease of time spent in paw licking at 100 umol/kg, po administered 40 mins before formalin challenge measured for 15 to 30 mins; format: functional, organism-based
Method in brief: as §1

SMILES	inhibition in vivo at 100 µmol/kg (Mus musculus [1])	Time (Mus musculus [2])	Time (Mus musculus [3])	Activity (Mus musculus [4])	inhibition in vivo at 100 µmol/kg (Mus musculus [5])	Time (Mus musculus [6])	Time (Mus musculus [7])	inhibition in vivo at 100 µmol/kg (Mus musculus [8])	Activity (Mus musculus [9])
COc1ccc(/C=N/NC(=O)c2cnccn2)cc1OC	49.6%	3.8 s	6.3 s	29.5%	73.6%	4.2 s	4.8 s	29.1%	
Cc1ccc(-c2cc(C(F)(F)F)nn2-c2ccc(S(N)(=O)=O)cc2)cc1 [CELECOXIB]	56.4%	3.8 s	4.4 s	25.5%	56.9%	5.7 s	5.5 s	68.4%	
O=C(N/N=C/c1ccc2c(c1)OCO2)c1cnccn1	44.7%	3.2 s	4.4 s	32.3%	78.2%	3 s	2.4 s	46.7%	Active
O=C(N/N=C/c1ccc(F)cc1)c1cnccn1	33.1%	3.1 s	4.8 s	39.1%	74.5%	5.4 s	4.6 s	72.3%	Active
O=C(N/N=C/c1ccc([N+](=O)[O-])cc1)c1cnccn1	41.9%	4.9 s	4.9 s	34%	40.4%	5.4 s	3.1 s	44.4%	Active
O=C(N/N=C/c1ccc(-c2ccccc2)cc1)c1cnccn1	47.7%	4.5 s	4 s	32.9%	57.3%	3.5 s	2.7 s	46.9%	Active
COc1ccc2c(c1)c(CC(=O)O)c(C)n2C(=O)c1ccc(Cl)cc1 [INDOMETHACIN]	49.3%			29.7%	73.1%			39%	
O=C(N/N=C/c1ccncc1)c1cnccn1	32.3%	4.5 s	5.4 s	45.7%	40.4%	3.2 s	3.5 s	58.4%	Active
O=C(N/N=C/c1ccc(C(F)(F)F)cc1)c1cnccn1	48.3%	4 s	2.4 s	30.2%	54.5%	3.9 s	3.1 s	27.7%	
COc1ccc(/C=N/NC(=O)c2cnccn2)cc1O	27%	4.7 s	1.9 s	42.8%	64.8%	4 s	2 s	14.7%	
CC(C)(C)c1cc(/C=N/NC(=O)c2cnccn2)cc(C(C)(C)C)c1O	32.3%	5.4 s	3.4 s	39.5%	71.6%	3.4 s	2.7 s	26.8%	
O=C(N/N=C/c1ccccn1)c1cnccn1	44.9%	3 s	4.5 s	32.2%	75.5%	4.4 s	2.4 s	56.4%	Active
CC(C)c1ccc(/C=N/NC(=O)c2nc3ccccc3nc2-c2ccccc2)cc1	47.5%	4.3 s	5.4 s	30.7%	77.3%	5 s	4.6 s	66.5%	
O=C(N/N=C/c1ccc2ccccc2c1)c1cnccn1	35.4%	4.5 s	4.4 s	37.8%	68.4%	3.5 s	2.8 s	68%	
O=C(N/N=C/c1ccccc1)c1cnccn1	30.5%	5.2 s	4 s	40.6%	42.4%	4.2 s	4.4 s	60.8%	Active
CC(C)c1ccc(/C=N/NC(=O)c2cnccn2)cc1	46.6%	4.6 s	5.2 s	31.2%	67.6%	4.7 s	3.3 s	66.5%	Active
O=C(N/N=C/c1cc(=O)c2ccccc2o1)c1cnccn1	55.3%	4.2 s	6.2 s	26.1%	86.3%	3.5 s	2.5 s	52.7%	Active
O=C(N/N=C/c1c2ccccc2cc2ccccc12)c1cnccn1	54.7%	6.6 s	5.6 s	26.5%	33.6%	6.2 s	3.7 s	45.8%	
COc1cc(/C=N/NC(=O)c2cnccn2)ccc1O	63.5%	4.4 s	3.4 s	21.3%	47%	3.2 s	2.6 s	31.8%	
O=C(N/N=C/c1ccc(O)cc1)c1cnccn1	42.3%	4 s	5.3 s	33.7%	61.4%	3.4 s	3.1 s	16.7%	
